How the values were obtained:
MCF7 = assay: Antiproliferative activity against human MCF7 cells after 48 hrs by MTT assay; assay type: functional, cell-based; details: MCF7, 48 h
Outline: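 Cells seeded at 30,000 per well, grown 24 h at 37 °C, 5% CO2, then exposed to 5-fold serial dilutions of compound (dissolved in 1% DMSO) for 48 h under same conditions. MTT added at 5 mg/mL; after lysis, absorbance read at 570 nm 4 h later. IC50 taken from exponential viability-versus-concentration curve relative to untreated controls.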

HepG2 [1] = assay: Antiproliferative activity against human HepG2 cells after 48 hrs by MTT assay; assay type: functional, cell-based; details: HepG2, 48 h
HepG2 [2] = assay: Potency index, ratio of erlotinib IC50 to compound IC50 for human HepG2 cells; assay type: functional

O=C(CN1CCCC1)Nc1ccc2ncnc(Nc3ccc(OCc4ccccc4)cc3)c2c1
IC50 (MCF7): > 100 µM | IC50 (HepG2 [1]): > 100 µM

O=C(CN1CCCCC1)Nc1ccc2ncnc(Nc3ccc(Cl)c(C(F)(F)F)c3)c2c1
IC50 (MCF7): > 100 µM | IC50 (HepG2 [1]): > 100 µM

O=C(CN1CCCCC1)Nc1ccc2ncnc(Nc3ccc(Cl)cc3)c2c1
IC50 (MCF7): > 100 µM | IC50 (HepG2 [1]): 16 µM

O=C(CN1CCOCC1)Nc1ccc2ncnc(Nc3cccc(Br)c3)c2c1
IC50 (MCF7): 15 µM | IC50 (HepG2 [1]): 19 µM

O=C(CN1CCOCC1)Nc1ccc2ncnc(Nc3cccc(C(F)(F)F)c3)c2c1
IC50 (MCF7): 15 µM | IC50 (HepG2 [1]): > 100 µM

O=C(CN1CCOCC1)Nc1ccc2ncnc(Nc3ccc(OCc4cccc(F)c4)cc3)c2c1
IC50 (MCF7): > 100 µM | IC50 (HepG2 [1]): > 100 µM

O=C(CN1CCCC1)Nc1ccc2ncnc(Nc3ccc(Br)cc3)c2c1
IC50 (MCF7): > 100 µM | IC50 (HepG2 [1]): > 100 µM

O=C(CN1CCCC1)Nc1ccc2ncnc(Nc3cccc(C(F)(F)F)c3)c2c1
IC50 (MCF7): > 100 µM | IC50 (HepG2 [1]): 25.2 µM

CN1CCN(CC(=O)Nc2ccc3ncnc(Nc4ccc(Cl)cc4)c3c2)CC1
IC50 (MCF7): 15 µM | IC50 (HepG2 [1]): > 100 µM

O=C(CN1CCCC1)Nc1ccc2ncnc(Nc3ccc(Cl)c(C(F)(F)F)c3)c2c1
IC50 (MCF7): > 100 µM | IC50 (HepG2 [1]): > 100 µM

O=C(CN1CCCC1)Nc1ccc2ncnc(Nc3cccc(Br)c3)c2c1
IC50 (MCF7): 12 µM | IC50 (HepG2 [1]): > 100 µM

CN1CCN(CC(=O)Nc2ccc3ncnc(Nc4cccc(C(F)(F)F)c4)c3c2)CC1
IC50 (MCF7): > 100 µM | IC50 (HepG2 [1]): > 100 µM

O=C(CN1CCOCC1)Nc1ccc2ncnc(Nc3ccc(Cl)cc3)c2c1
IC50 (MCF7): > 100 µM | IC50 (HepG2 [1]): > 100 µM

O=C(CN1CCCCC1)Nc1ccc2ncnc(Nc3cccc(Br)c3)c2c1
IC50 (MCF7): 3 µM | IC50 (HepG2 [1]): 16 µM

O=C(CN1CCCCC1)Nc1ccc2ncnc(Nc3ccc(Br)cc3)c2c1
IC50 (MCF7): > 100 µM | IC50 (HepG2 [1]): > 100 µM

CN1CCN(CC(=O)Nc2ccc3ncnc(Nc4ccc(Cl)c(C(F)(F)F)c4)c3c2)CC1
IC50 (MCF7): > 100 µM | IC50 (HepG2 [1]): 25.3 µM

O=C(CN1CCOCC1)Nc1ccc2ncnc(Nc3ccc(OCc4ccccc4)cc3)c2c1
IC50 (MCF7): 25 µM | IC50 (HepG2 [1]): > 100 µM

O=C(CN1CCOCC1)Nc1ccc2ncnc(Nc3ccc(Br)cc3)c2c1
IC50 (MCF7): > 100 µM | IC50 (HepG2 [1]): > 100 µM

O=C(CN1CCCCC1)Nc1ccc2ncnc(Nc3cccc(Cl)c3)c2c1
IC50 (MCF7): > 100 µM | IC50 (HepG2 [1]): 12 µM | Ratio IC50 (HepG2 [2]): 2

O=C(CN1CCCC1)Nc1ccc2ncnc(Nc3ccc(OCc4cccc(F)c4)cc3)c2c1
IC50 (MCF7): 25 µM | IC50 (HepG2 [1]): 25.1 µM

O=C(CN1CCOCC1)Nc1ccc2ncnc(Nc3cccc(Cl)c3)c2c1
IC50 (MCF7): > 100 µM | IC50 (HepG2 [1]): > 100 µM

O=C(CN1CCCC1)Nc1ccc2ncnc(Nc3cccc(Cl)c3)c2c1
IC50 (MCF7): > 100 µM | IC50 (HepG2 [1]): > 100 µM

CN1CCN(CC(=O)Nc2ccc3ncnc(Nc4cccc(Br)c4)c3c2)CC1
IC50 (MCF7): 10 µM | IC50 (HepG2 [1]): 25.3 µM

O=C(CN1CCCCC1)Nc1ccc2ncnc(Nc3cccc(C(F)(F)F)c3)c2c1
IC50 (MCF7): > 100 µM | IC50 (HepG2 [1]): > 100 µM

CN1CCN(CC(=O)Nc2ccc3ncnc(Nc4cccc(Cl)c4)c3c2)CC1
IC50 (MCF7): > 100 µM | IC50 (HepG2 [1]): > 100 µM

O=C(CN1CCOCC1)Nc1ccc2ncnc(Nc3ccc(Cl)c(C(F)(F)F)c3)c2c1
IC50 (MCF7): > 100 µM | IC50 (HepG2 [1]): > 100 µM

O=C(CN1CCCC1)Nc1ccc2ncnc(Nc3ccc(Cl)cc3)c2c1
IC50 (MCF7): 16 µM | IC50 (HepG2 [1]): 18 µM

CN1CCN(CC(=O)Nc2ccc3ncnc(Nc4ccc(Br)cc4)c3c2)CC1
IC50 (MCF7): > 100 µM | IC50 (HepG2 [1]): > 100 µM
